Reference: ChEMBL document CHEMBL3272149, “Synthesis and antibacterial activity of some derivatives of tolypomycinone. Relationship between structure and activity in ansamycins” (J Med Chem, 1977)
In brackets after ≈: the same amount, converted by molar mass.

Key:
Assay type in all cases: functional
Staphylococcus aureus = assay: Antibacterial activity against Staphylococcus aureus 209 P(FDA) assessed as inhibition of visible growth after 24 hrs by serial dilution method
Klebsiella pneumoniae = assay: Antibacterial activity against Klebsiella pneumoniae Ottaviani assessed as inhibition of visible growth after 24 hrs by serial dilution method
Escherichia coli = assay: Antibacterial activity against Escherichia coli MC/35 assessed as inhibition of visible growth after 24 hrs by serial dilution method; details: MC/35, 24 h
[1] = test system: Salmonella enterica subsp. enterica serovar Paratyphi B; assay: Antibacterial activity against Salmonella paratyphi B 0248 K assessed as inhibition of visible growth after 24 hrs by serial dilution method
Summary of the method: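 Broth tube serial dilution in Brain Heart Infusion medium; inoculum 10^6 cells/mL; incubation 24 h at 35 °C; MIC taken as the lowest antibiotic concentration that prevented visible growth.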

Row | Structure (SMILES) | MIC (Staphylococcus aureus) [µg/mL] | MIC (Klebsiella pneumoniae) [µg/mL] | MIC (Escherichia coli) [µg/mL] | MIC [1] [µg/mL]
1 | CO[C@H]1/C=C/O[C@@]2(C)Oc3c(C)c(O)c4c(c3C2=O)C(=O)C(NCc2ccc3c(c2)OCO3)=C(NC(=O)/C(C)=C\C(=O)[C@@H]2C[C@@H]2[C@H](O)[C@@H](C)[C@@H](O)[C@@H](C)[C@H](OC(C)=O)[C@@H]1C)C4=O | < 0.005 | > 100 | > 100 | 100 (≈ 116 µM)
2 | CO[C@H]1/C=C/O[C@@]2(C)Oc3c(C)c(O)c4c(c3C2=O)C(=O)C(NCCc2ccccn2)=C(NC(=O)/C(C)=C\C(=O)[C@@H]2C[C@@H]2[C@H](O)[C@@H](C)[C@@H](O)[C@@H](C)[C@H](OC(C)=O)[C@@H]1C)C4=O | < 0.005 | 25 (≈ 30.1 µM) | 6 (≈ 7.23 µM) | 12 (≈ 14.5 µM)
3 | CO[C@H]1/C=C/O[C@@]2(C)Oc3c(C)c(O)c4c(c3C2=O)C(=O)C(NCCCN2CCN(C)CC2)=C(NC(=O)/C(C)=C\C(=O)[C@@H]2C[C@@H]2[C@H](O)[C@@H](C)[C@@H](O)[C@@H](C)[C@H](OC(C)=O)[C@@H]1C)C4=O | 0.025 (≈ 0.0289 µM) | 25 (≈ 28.9 µM) | 12 (≈ 13.9 µM) | 3 (≈ 3.47 µM)
4 | CO[C@H]1/C=C/O[C@@]2(C)Oc3c(C)c(O)c4c(c3C2=O)C(=O)C(NCCc2c[nH]cn2)=C(NC(=O)/C(C)=C\C(=O)[C@@H]2C[C@@H]2[C@H](O)[C@@H](C)[C@@H](O)[C@@H](C)[C@H](OC(C)=O)[C@@H]1C)C4=O | 0.05 (≈ 0.0611 µM) | 12 (≈ 14.7 µM) | 50 (≈ 61.1 µM) | 12 (≈ 14.7 µM)
5 | CO[C@H]1/C=C/O[C@@]2(C)Oc3c(C)c(O)c4c(c3C2=O)/C(=N/[C@@H]2CC[C@@H](O)O[C@H]2C)C=C(NC(=O)/C(C)=C\C(=O)[C@@H]2C[C@@H]2[C@H](O)[C@@H](C)[C@@H](O)[C@@H](C)[C@H](OC(C)=O)[C@@H]1C)C4=O | 0.025 (≈ 0.0304 µM) | 100 (≈ 122 µM) | > 100 | > 100
6 | CO[C@H]1/C=C/O[C@@]2(C)Oc3c(C)c(O)c4c(c3C2=O)C(=O)C(NCc2ccccc2)=C(NC(=O)/C(C)=C\C(=O)[C@@H]2C[C@@H]2[C@H](O)[C@@H](C)[C@@H](O)[C@@H](C)[C@H](OC(C)=O)[C@@H]1C)C4=O | < 0.005 |  |  | 
7 | CO[C@H]1/C=C/O[C@@]2(C)Oc3c(C)c(O)c4c(c3C2=O)C(=O)C(NCCNc2ccc([N+](=O)[O-])cn2)=C(NC(=O)/C(C)=C\C(=O)[C@@H]2C[C@@H]2[C@H](O)[C@@H](C)[C@@H](O)[C@@H](C)[C@H](OC(C)=O)[C@@H]1C)C4=O | < 0.025 | > 50 | > 50 | > 50
8 | CO[C@H]1/C=C/O[C@@]2(C)Oc3c(C)c(O)c4c(c3C2=O)C(=O)C(NCc2ccncc2)=C(NC(=O)/C(C)=C\C(=O)[C@@H]2C[C@@H]2[C@H](O)[C@@H](C)[C@@H](O)[C@@H](C)[C@H](OC(C)=O)[C@@H]1C)C4=O | 0.005 (≈ 0.00613 µM) | 100 (≈ 123 µM) | 25 (≈ 30.6 µM) | 12 (≈ 14.7 µM)
9 | CO[C@H]1/C=C/O[C@@]2(C)Oc3c(C)c(O)c4c(c3C2=O)C(=O)C(NCc2ccccn2)=C(NC(=O)/C(C)=C\C(=O)[C@@H]2C[C@@H]2[C@H](O)[C@@H](C)[C@@H](O)[C@@H](C)[C@H](OC(C)=O)[C@@H]1C)C4=O | < 0.005 | 12 (≈ 14.7 µM) | 6 (≈ 7.35 µM) | 25 (≈ 30.6 µM)
10 | CO[C@H]1/C=C/O[C@@]2(C)Oc3c(C)c(O)c4c(c3C2=O)C(=O)C(NCC2CCCN(C)C2)=C(NC(=O)/C(C)=C\C(=O)[C@@H]2C[C@@H]2[C@H](O)[C@@H](C)[C@@H](O)[C@@H](C)[C@H](OC(C)=O)[C@@H]1C)C4=O (stereo partly drawn) | 0.025 (≈ 0.0299 µM) | 12 (≈ 14.4 µM) | 12 (≈ 14.4 µM) | 12 (≈ 14.4 µM)
11 | CO[C@H]1/C=C/O[C@@]2(C)Oc3c(C)c(O)c4c(c3C2=O)C(=O)C(NCC2CCCO2)=C(NC(=O)/C(C)=C\C(=O)[C@@H]2C[C@@H]2[C@H](O)[C@@H](C)[C@@H](O)[C@@H](C)[C@H](OC(C)=O)[C@@H]1C)C4=O (stereo partly drawn) | 0.005 (≈ 0.00618 µM) | 25 (≈ 30.9 µM) | 6 (≈ 7.42 µM) | 12 (≈ 14.8 µM)
12 | CO[C@H]1/C=C/O[C@@]2(C)Oc3c(C)c(O)c4c(c3C2=O)C(=O)C(NCc2ccn(C)c2)=C(NC(=O)/C(C)=C\C(=O)[C@@H]2C[C@@H]2[C@H](O)[C@@H](C)[C@@H](O)[C@@H](C)[C@H](OC(C)=O)[C@@H]1C)C4=O | 0.005 (≈ 0.00611 µM) | 12 (≈ 14.7 µM) | 12 (≈ 14.7 µM) | 12 (≈ 14.7 µM)
13 | COC1/C=C/OC2(C)Oc3c(C)c(O)c4c(c3C2=O)C(=O)C=C(NC(=O)/C(C)=C\C(=O)C2CC2C(O)C(C)C(O)C(C)C(OC(C)=O)C1C)C4=O (stereo not drawn) [TOLYPOMYCINONE] | 0.5 (≈ 0.704 µM) |  |  | 
14 | CO[C@H]1/C=C/O[C@@]2(C)Oc3c(C)c(O)c4c(c3C2=O)C(=O)C(NC2CCCCC2)=C(NC(=O)/C(C)=C\C(=O)[C@@H]2C[C@@H]2[C@H](O)[C@@H](C)[C@@H](O)[C@@H](C)[C@H](OC(C)=O)[C@@H]1C)C4=O | 0.25 (≈ 0.31 µM) |  |  | 
15 | CO[C@H]1/C=C/O[C@@]2(C)Oc3c(C)c(O)c4c(c3C2=O)C(=O)C(NCc2ccccc2)=C(NC(=O)C(C)(NCc2ccccc2)CC(=O)[C@@H]2C[C@@H]2[C@H](O)[C@@H](C)[C@@H](O)[C@@H](C)[C@H](OC(C)=O)[C@@H]1C)C4=O (stereo partly drawn) | 0.25 (≈ 0.271 µM) |  |  | 
